From ChEMBL document CHEMBL4393735, “Molecular modelling, synthesis, and biological evaluations of a 3,5-disubstituted isoxazole fatty acid analogue as a PPARα-selective agonist” (Bioorg Med Chem, 2019)
Activity calls are given as the source filed them.

Legend:
[1] = target: T1, Peroxisome proliferator-activated receptor alpha (Homo sapiens) (UniProt Q07869); test: Agonist activity at PPARalpha in human Huh7 cells assessed as SCD1 mRNA expression at 50 uM measured after 18 hrs by qRT-PCR analysis; assay type: cell-based
T1 sequence (whole entry): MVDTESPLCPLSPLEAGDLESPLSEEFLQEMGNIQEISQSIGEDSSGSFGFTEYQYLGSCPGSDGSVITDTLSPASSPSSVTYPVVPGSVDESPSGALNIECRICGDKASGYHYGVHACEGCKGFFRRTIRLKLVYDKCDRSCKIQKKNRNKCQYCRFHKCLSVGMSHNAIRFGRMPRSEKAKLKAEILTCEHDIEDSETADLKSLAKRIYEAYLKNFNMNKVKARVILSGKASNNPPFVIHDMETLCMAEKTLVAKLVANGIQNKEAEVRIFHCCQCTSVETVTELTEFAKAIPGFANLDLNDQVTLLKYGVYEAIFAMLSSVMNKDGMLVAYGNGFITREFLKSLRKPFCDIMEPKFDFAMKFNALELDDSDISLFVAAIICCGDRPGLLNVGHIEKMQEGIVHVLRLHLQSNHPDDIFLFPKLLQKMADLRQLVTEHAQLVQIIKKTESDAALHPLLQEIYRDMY
Outline: (§1)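 Treatment for 18 h at 50 μM (or 1 μM for the 1 μM agents), DMSO vehicle. Harvested for qPCR. mRNA normalized to TBP by the comparative threshold method, expressed relative to DMSO control. Two biological replicates run in duplicate, mean ± SEM. Primary hepatocytes came from male C57BL/6N mice aged 7–8 weeks, isolated by portal-vein perfusion and digestion, seeded on collagen I and used on day 2. HuH-7 cells were kept in DMEM with 10% FBS and ITS.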

SGBS [2] = test: Induction of adipocyte differentiation in human preadipocyte derived from Simpson-Golabi-Behmel syndrome (SGBS) patient assessed as lipid accumulation at 25 uM measured for 12 days by Oil red O staining based microscopic analysis; assay type: functional, cell-based
Outline: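 Differentiation of SGBS preadipocytes was started in serum-free medium with transferrin, insulin, T3, hydrocortisol, IBMX and dexamethasone, plus 25 μM test agent, 2 μM rosiglitazone or 0.1% DMSO. On day 4 medium was switched to lack IBMX and dexamethasone, and it was renewed on day 8. Cells were fixed with 4% PFA and stained with 0.3% Oil Red O on days 0, 4, 8 and 12, then photographed.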

[3] = target: T2, Peroxisome proliferator-activated receptor gamma (Homo sapiens, UniProt P37231); test: Agonist activity at full length human FLAG-tagged GAL4-DBD fused PPARgamma LBD (205 to 505 residues) expressed in COS1 cells measured after 18 hrs by dual luciferase reporter gene assay; assay type: cell-based
T2 sequence (P37231 whole entry): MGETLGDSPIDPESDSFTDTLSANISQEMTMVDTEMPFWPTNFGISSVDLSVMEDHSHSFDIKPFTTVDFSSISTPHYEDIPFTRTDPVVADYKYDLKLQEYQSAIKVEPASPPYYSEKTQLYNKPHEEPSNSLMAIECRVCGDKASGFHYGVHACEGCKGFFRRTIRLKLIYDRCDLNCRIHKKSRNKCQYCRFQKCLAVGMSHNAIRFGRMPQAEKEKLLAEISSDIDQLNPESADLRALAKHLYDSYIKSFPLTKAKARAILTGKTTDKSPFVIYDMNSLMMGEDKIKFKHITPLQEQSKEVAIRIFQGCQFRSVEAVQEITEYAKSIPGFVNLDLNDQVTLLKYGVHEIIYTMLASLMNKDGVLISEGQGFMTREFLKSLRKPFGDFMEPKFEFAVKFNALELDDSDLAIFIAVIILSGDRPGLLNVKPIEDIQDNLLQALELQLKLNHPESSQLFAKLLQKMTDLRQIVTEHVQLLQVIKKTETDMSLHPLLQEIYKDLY
Outline: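 Dose-response in COS-1 cells transfected with GAL4-DBD–human PPARα or PPARγ LBD, a 5×UAS-SV40 firefly reporter and pRL-CMV. Cells were treated with increasing concentrations in 0.1% DMSO (final) 6 h post-transfection, then for 18 h. Firefly/Renilla ratio, normalized to GAL4-only activity. EC50 was taken from a sigmoidal dose-response fit. At least three independent transfections in quadruplicate.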

SGBS [4] = test: Upregulation of ANGPTL4 gene expression in human preadipocyte derived from Simpson-Golabi-Behmel syndrome (SGBS) patient at 25 uM measured for 12 days by qRT-PCR analysis; assay type: functional, cell-based
Outline: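 SGBS cells were differentiated with serum-free induction medium containing 25 μM test agent, 2 μM rosiglitazone or 0.1% DMSO from day 0. IBMX and dexamethasone were removed on day 4 and medium was renewed on day 8. RNA was taken on days 0, 4, 8 and 12 for qPCR, normalized to TBP and to day 0. At least three biological replicates in duplicate, two-way ANOVA with Bonferroni.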

SGBS [5] = test: Upregulation of PPARgamma gene expression in human preadipocyte derived from Simpson-Golabi-Behmel syndrome (SGBS) patient at 25 uM measured for 12 days by qRT-PCR analysis; assay type: functional, cell-based
Outline: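 SGBS cells grown 4 days in biotin/D-pantothenate medium, then differentiated without FBS (apo-transferrin, insulin, T3, hydrocortisol, IBMX, dexamethasone) with 25 μM compound or 0.1 % DMSO added from day 0. After 4 days, switched to maintenance medium without IBMX/dexamethasone, renewed day 8. qPCR on days 0, 4, 8, 12, normalized to TBP (comparative threshold) and to day 0. Minimum three biological replicates in duplicate, mean ± SEM.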

[6] = target: T3, Peroxisome proliferator-activated receptor delta (Homo sapiens) (UniProt Q03181); test: Agonist activity at full length human GAL4-DBD fused PPARdelta LBD expressed in COS1 cells at 25 to 50 uM measured after 18 hrs by dual luciferase reporter gene assay; assay type: cell-based
T3 sequence (whole entry): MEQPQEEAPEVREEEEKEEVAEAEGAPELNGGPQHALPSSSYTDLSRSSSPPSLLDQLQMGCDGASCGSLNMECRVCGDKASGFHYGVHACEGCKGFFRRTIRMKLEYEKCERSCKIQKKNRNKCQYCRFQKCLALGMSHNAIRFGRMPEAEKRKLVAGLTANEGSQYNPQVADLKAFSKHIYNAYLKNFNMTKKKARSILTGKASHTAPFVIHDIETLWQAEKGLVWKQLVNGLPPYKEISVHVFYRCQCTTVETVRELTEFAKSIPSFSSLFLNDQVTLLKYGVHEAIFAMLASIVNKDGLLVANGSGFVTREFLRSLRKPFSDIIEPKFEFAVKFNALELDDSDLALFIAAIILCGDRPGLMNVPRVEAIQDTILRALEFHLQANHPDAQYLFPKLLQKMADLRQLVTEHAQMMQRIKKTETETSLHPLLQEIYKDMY
Outline: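 COS-1 cells were transfected using Lipofectamine 2000 with GAL4-DBD–human NR-LBD plasmid, a 5×UAS-SV40 firefly luciferase reporter and pRL-CMV. After 6 h, cells were treated with 0, 25 or 50 μM in 0.1% DMSO (final) for 18 h. Firefly signal was normalized to Renilla, then to DMSO control and GAL4-only. Three biological replicates in quadruplicate, mean ± SEM, two-way ANOVA with Bonferroni.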

[7] = target: T1, Peroxisome proliferator-activated receptor alpha (Homo sapiens); test: Agonist activity at PPARalpha in human Huh7 cells assessed as SREBF1 mRNA expression at 50 uM measured after 18 hrs by qRT-PCR analysis; assay type: cell-based; outline: as §1

Activity [1]: inactive | EC50 [3]: 2000 µM | Activity [6]: inactive | Activity [7]: inactive
Structure (SMILES): CCCCCCCc1cc(CCCCCC(=O)O)no1
Activity (SGBS [2]): Active | Activity (SGBS [4]): Active | Activity (SGBS [5]): Active
